Source: ChEMBL document CHEMBL4304827, “Design, synthesis and evaluation of structurally diverse chrysin-chromene-spirooxindole hybrids as anticancer agents” (Bioorg Med Chem, 2019)

Key:
A549 = experiment: Antiproliferative activity against human A549 cells assessed as reduction in cell proliferation incubated for 48 hrs by MTT assay; format: functional, cell-based; conditions: A549, 48 h
Method in brief: (§1)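 Log-phase cells were plated at 5 × 10^3/well in RPMI-1640 with 10% FBS and cultured 24 h. Compounds were added at graded concentrations (DMSO <0.1%) for 48 h. MTT (5 mg/mL) was added for about 4 h, formazan was dissolved in DMSO and A490 was read. IC50 was calculated from ≥3 independent experiments and reported as mean ± SD. Chrysin served as positive control.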

K562 = experiment: Antiproliferative activity against human K562 cells assessed as reduction in cell proliferation incubated for 48 hrs by MTT assay; format: functional, cell-based; conditions: K562, 48 h; method in brief: as §1
NCI-H1299 = experiment: Antiproliferative activity against human H1299 cells assessed as reduction in cell proliferation incubated for 48 hrs by MTT assay; format: functional, cell-based; conditions: NCI-H1299, 48 h; method in brief: as §1
PC-3 = experiment: Antiproliferative activity against human PC3 cells assessed as reduction in cell proliferation incubated for 48 hrs by MTT assay; format: functional, cell-based; conditions: PC-3, 48 h; method in brief: as §1
MRC5 = experiment: Cytotoxicity against human MRC5 cells assessed as reduction in cell proliferation incubated for 48 hrs by MTT assay; format: cell-based; conditions: MRC5, 48 h; method in brief: as §1

| SMILES | IC50 (A549) | IC50 (K562) | IC50 (NCI-H1299) | IC50 (PC-3) | IC50 (MRC5) |
| --- | --- | --- | --- | --- | --- |
| CCN1C(=O)C2(C(C#N)=C(N)Oc3cc4oc(-c5ccc(OC)cc5OC)cc(=O)c4c(O)c32)c2cc(Cl)ccc21 (stereo not given) | > 50 µM | 8.45 µM | > 50 µM | > 50 µM |  |
| N#CC1=C(N)Oc2cc3oc(-c4ccccc4)cc(=O)c3c(O)c2C12C(=O)Nc1ccccc12 (stereo not given) | 37.6 µM | 36.4 µM | > 50 µM | > 50 µM |  |
| N#CC1=C(N)Oc2cc3oc(-c4ccccc4)cc(=O)c3c(O)c2C12C(=O)Nc1cc(Cl)ccc12 (stereo not given) | 8.47 µM | 9.25 µM | 16.6 µM | 25.7 µM |  |
| N#CC1=C(N)Oc2cc3oc(-c4ccccc4)cc(=O)c3c(O)c2C12C(=O)Nc1c(Cl)cccc12 (stereo not given) | > 50 µM | 37.5 µM | > 50 µM | > 50 µM |  |
| CN1C(=O)C2(C(C#N)=C(N)Oc3cc4oc(-c5ccccc5)cc(=O)c4c(O)c32)c2ccccc21 (stereo not given) | > 50 µM | > 50 µM | > 50 µM | > 50 µM |  |
| CCN1C(=O)C2(C(C#N)=C(N)Oc3cc4oc(-c5ccccc5)cc(=O)c4c(O)c32)c2cc(C)ccc21 (stereo not given) | > 50 µM | > 50 µM | > 50 µM | > 50 µM |  |
| COc1ccc(-c2cc(=O)c3c(O)c4c(cc3o2)OC(N)=C(C#N)C42C(=O)N(C)c3ccc(C)cc32)c(OC)c1 (stereo not given) | > 50 µM | 12.2 µM | > 50 µM | > 50 µM |  |
| CCN1C(=O)C2(C(C#N)=C(N)Oc3cc4oc(-c5ccc(OC)cc5OC)cc(=O)c4c(O)c32)c2cc(Br)ccc21 (stereo not given) | > 50 µM | 16.1 µM | > 50 µM | > 50 µM |  |
| O=c1cc(-c2ccccc2)oc2cc(O)cc(O)c12 [CHRYSIN] | > 50 µM | > 50 µM | > 50 µM | > 50 µM | > 100 µM |
| CCN1C(=O)C2(C(C#N)=C(N)Oc3cc4oc(-c5ccccc5)cc(=O)c4c(O)c32)c2cccc(C)c21 (stereo not given) | > 50 µM | > 50 µM | > 50 µM | > 50 µM |  |
| CC(C)(C)OC(=O)CN1C(=O)C2(C(C#N)=C(N)Oc3cc4oc(-c5ccccc5)cc(=O)c4c(O)c32)c2ccccc21 (stereo not given) | > 50 µM | > 50 µM | > 50 µM | > 50 µM |  |
| Cc1ccc2c(c1)C1(C(=O)N2)C(C#N)=C(N)Oc2cc3oc(-c4ccccc4)cc(=O)c3c(O)c21 (stereo not given) | > 50 µM | > 50 µM | > 50 µM | > 50 µM |  |
| CN1C(=O)C2(C(C#N)=C(N)Oc3cc4oc(-c5ccccc5)cc(=O)c4c(O)c32)c2cc(Cl)ccc21 (stereo not given) | 4.72 µM | 4.34 µM | 11.2 µM | 21.4 µM |  |
| N#CC1=C(N)Oc2cc3oc(-c4ccccc4)cc(=O)c3c(O)c2C12C(=O)Nc1cc(Br)ccc12 (stereo not given) | 9.34 µM | 8.7 µM | 14.4 µM | 24.8 µM |  |
| Cc1ccc2c(c1)C1(C(=O)N2C)C(C#N)=C(N)Oc2cc3oc(-c4ccccc4)cc(=O)c3c(O)c21 (stereo not given) | 7.06 µM | 5.87 µM | 10.2 µM | > 50 µM |  |
| CN1C(=O)C2(C(C#N)=C(N)Oc3cc4oc(-c5ccccc5)cc(=O)c4c(O)c32)c2cccc(Cl)c21 (stereo not given) | > 50 µM | 41.4 µM | > 50 µM | > 50 µM |  |

Further lines, with some results ahead:

| IC50 (A549) | IC50 (K562) | IC50 (NCI-H1299) | IC50 (PC-3) | SMILES | IC50 (MRC5) |
| --- | --- | --- | --- | --- | --- |
| > 50 µM | > 50 µM | > 50 µM | > 50 µM | COc1ccc2c(c1)C1(C(=O)N2Cc2ccccc2)C(C#N)=C(N)Oc2cc3oc(-c4ccccc4)cc(=O)c3c(O)c21 (stereo not given) |  |
| > 50 µM | > 50 µM | > 50 µM | > 50 µM | COc1ccc(-c2cc(=O)c3c(O)c4c(cc3o2)OC(N)=C(C#N)C42C(=O)N(Cc3ccccc3)c3ccccc32)c(OC)c1 (stereo not given) |  |
| > 50 µM | 47.8 µM | > 50 µM | > 50 µM | N#CC1=C(N)Oc2cc3oc(-c4ccccc4)cc(=O)c3c(O)c2C12C(=O)N(Cc1ccccc1)c1c(Cl)cccc12 (stereo not given) |  |
| > 50 µM | 36.3 µM | > 50 µM | > 50 µM | N#CC1=C(N)Oc2cc3oc(-c4ccccc4)cc(=O)c3c(O)c2C12C(=O)N(Cc1ccccc1)c1ccc(Cl)cc12 (stereo not given) |  |
| > 50 µM | > 50 µM | > 50 µM | > 50 µM | Cc1ccc2c(c1)C1(C(=O)N2Cc2ccccc2)C(C#N)=C(N)Oc2cc3oc(-c4ccccc4F)cc(=O)c3c(O)c21 (stereo not given) |  |
| > 50 µM | > 50 µM | > 50 µM | > 50 µM | Cc1ccc2c(c1)C1(C(=O)N2Cc2ccccc2)C(C#N)=C(N)Oc2cc3oc(-c4ccccc4)cc(=O)c3c(O)c21 (stereo not given) |  |
| > 50 µM | 36.4 µM | > 50 µM | > 50 µM | N#CC1=C(N)Oc2cc3oc(-c4ccccc4)cc(=O)c3c(O)c2C12C(=O)N(Cc1ccccc1)c1ccc(Br)cc12 (stereo not given) |  |
| > 50 µM | > 50 µM | > 50 µM | > 50 µM | N#CC1=C(N)Oc2cc3oc(-c4ccccc4)cc(=O)c3c(O)c2C12C(=O)N(Cc1ccccc1)c1ccc(F)cc12 (stereo not given) |  |
| > 50 µM | > 50 µM | > 50 µM | > 50 µM | N#CC1=C(N)Oc2cc3oc(-c4ccccc4)cc(=O)c3c(O)c2C12C(=O)N(c1ccccc1)c1ccccc12 (stereo not given) |  |
| > 50 µM | > 50 µM | > 50 µM | > 50 µM | Cc1cccc2c1N(Cc1ccccc1)C(=O)C21C(C#N)=C(N)Oc2cc3oc(-c4ccccc4)cc(=O)c3c(O)c21 (stereo not given) |  |
